Measured values as given in ChEMBL document CHEMBL4715795, “Urolinin: The First Linear Peptidic Urotensin-II Receptor Agonist” (J Med Chem, 2016).
The source made the active and inactive calls. No cut-off for these calls is given here. Numbered stars: 1 amine (or outer) side, 2 acyl side, 3 side chain; on linkers, the order of the positions; unused ones are H or OH. Bridge positions count the residues as written; N and C are the ends. Square brackets hold non-standard residues; d marks the D form. Peptide text beside a SMILES is read from it. ξ: configuration not given here. Tyr(3-NO2) = N[C@@H](Cc1ccc(O)c([N+](=O)[O-])c1)C(=O)O; X1 = O=C([C@H](Cc1ccc(O)c(S(=O)(=O)O)c1)N[*:1])[*:2]; 2Nal = N[C@@H](Cc1ccc2ccccc2c1)C(=O)O; ξ2Nal = NC(Cc1ccc2ccccc2c1)C(=O)O

How the values were obtained:
Urotensin-2 receptor [1] = biological target: T1, Urotensin-2 receptor (Homo sapiens, UniProt Q9UKP6); assay: Displacement of [125I-Tyr9]-U-II from human U-IIR expressed in HEK293-A cells incubated for 30 mins by gamma counting based competition radioligand binding assay; format: cell-based
T1 sequence (Q9UKP6 whole entry): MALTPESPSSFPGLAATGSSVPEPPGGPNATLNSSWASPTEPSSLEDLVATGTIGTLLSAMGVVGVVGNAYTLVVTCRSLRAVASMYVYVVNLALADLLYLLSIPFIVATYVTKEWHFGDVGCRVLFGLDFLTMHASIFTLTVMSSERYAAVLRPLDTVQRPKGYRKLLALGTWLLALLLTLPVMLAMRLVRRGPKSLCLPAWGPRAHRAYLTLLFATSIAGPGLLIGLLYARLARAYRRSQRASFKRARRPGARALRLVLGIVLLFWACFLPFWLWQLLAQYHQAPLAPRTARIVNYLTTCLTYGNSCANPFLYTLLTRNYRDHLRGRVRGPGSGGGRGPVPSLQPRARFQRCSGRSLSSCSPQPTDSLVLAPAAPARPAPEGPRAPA

[2] = biological target: Somatostatin receptor type 1 (Homo sapiens, UniProt P30872); assay: Displacement of [125I-Tyr11]-SS14 from human SSTR1 expressed in HEK293-A cells incubated for 30 mins by gamma counting based competition radioligand binding assay; format: cell-based
Outline: (§1)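 Competition binding on HEK293A cells overexpressing the given human SSTR subtype, seeded overnight. Binding buffer: 50 mM Tris-HCl pH 7.4, 5 mM MgCl2, 1 mM CaCl, 0.5% BSA, protease inhibitors. 100000 cpm [125I-Tyr11]-SS14 (chloramine-T iodinated, HPLC-purified) with varying competitor, 30 min at 37 °C. Cells washed four times in cold buffer, lysed in 1 N NaOH, gamma counted. Mean ± SD, three experiments in duplicate.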

Urotensin-2 receptor [3] = biological target: T1, Urotensin-2 receptor; assay: Agonist activity at human U-IIR expressed in HEK293-A cells by Fluo4-AM dye based intracellular calcium mobilization assay; format: functional, cell-based
[4] = Half life in 25% human serum by RP-HPLC analysis; format: ADME, cell-free
Outline: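 Peptide at 50 μg/mL final in RPMI with 25% (v/v) human serum, pre-equilibrated at 37 °C. Samples taken at set times into 6% TCA, iced 15 min, spun at 18000g. Supernatant run on C18 RP-HPLC, 25–80% acetonitrile gradient over 15 min at 30 °C, absorbance at 214 and 280 nm.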

[5] = biological target: Somatostatin receptor type 2 (Homo sapiens, UniProt P30874); assay: Displacement of [125I-Tyr11]-SS14 from human SSTR2 expressed in HEK293-A cells incubated for 30 mins by gamma counting based competition radioligand binding assay; format: cell-based; outline: as §1
[6] = biological target: Somatostatin receptor type 5 (Homo sapiens, UniProt P35346); assay: Displacement of [125I-Tyr11]-SS14 from human SSTR5 expressed in HEK293-A cells incubated for 30 mins by gamma counting based competition radioligand binding assay; format: cell-based; outline: as §1
[7] = biological target: Somatostatin receptor type 3 (Homo sapiens, UniProt P32745); assay: Displacement of [125I-Tyr11]-SS14 from human SSTR3 expressed in HEK293-A cells incubated for 30 mins by gamma counting based competition radioligand binding assay; format: cell-based; outline: as §1
VSMC [8] = assay: Agonist activity at U-IIR in pig aorta VSMC assessed as increase of ERK1/2 phosphorylation at 500 nM incubated for 15 mins by Western blot analysis relative to control; settings: Sus scrofa, filed as agonist
Outline: (§2)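 Primary smooth muscle cells from aortas of 4–6-month-old domestic pigs, grown from minced-tissue explants and used at passages 5–10. Cells were grown to 80% confluence, then exposed to peptide at 5 or 500 nM in 0.1% FCS/DMEM for 15 min. Lysates were taken in Tris/SDS buffer and probed on Western blot for phospho-ERK1/2 (Thr202/Tyr204). Signal was normalized to total ERK1/2 and to the untreated control. n = 2–4 independent experiments, each with 3–6 replicates.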

VSMC [9] = assay: Agonist activity at U-IIR in pig aorta VSMC assessed as increase of ERK1/2 phosphorylation at 5 nM incubated for 15 mins by Western blot analysis relative to control; settings: Sus scrofa; outline: as §2
VSMC [10] = assay: Agonist activity at U-IIR in pig aorta VSMC assessed as increase of ERK1/2 phosphorylation incubated for 15 mins by Western blot analysis relative to control; settings: Sus scrofa, filed as agonist; outline: as §2

Sequence of Somatostatin receptor type 3 (P32745 whole entry): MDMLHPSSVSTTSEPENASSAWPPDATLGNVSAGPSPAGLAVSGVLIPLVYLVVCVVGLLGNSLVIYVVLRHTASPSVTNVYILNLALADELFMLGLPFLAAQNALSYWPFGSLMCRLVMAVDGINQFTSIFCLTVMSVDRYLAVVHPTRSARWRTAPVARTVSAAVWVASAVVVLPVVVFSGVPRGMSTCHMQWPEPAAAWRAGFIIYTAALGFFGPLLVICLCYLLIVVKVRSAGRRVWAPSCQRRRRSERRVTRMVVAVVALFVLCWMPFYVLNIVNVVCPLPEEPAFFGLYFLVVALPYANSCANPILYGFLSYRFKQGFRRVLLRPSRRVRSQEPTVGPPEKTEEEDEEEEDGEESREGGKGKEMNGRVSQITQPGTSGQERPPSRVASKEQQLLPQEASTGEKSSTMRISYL
Sequence of Somatostatin receptor type 2 (P30874 whole entry): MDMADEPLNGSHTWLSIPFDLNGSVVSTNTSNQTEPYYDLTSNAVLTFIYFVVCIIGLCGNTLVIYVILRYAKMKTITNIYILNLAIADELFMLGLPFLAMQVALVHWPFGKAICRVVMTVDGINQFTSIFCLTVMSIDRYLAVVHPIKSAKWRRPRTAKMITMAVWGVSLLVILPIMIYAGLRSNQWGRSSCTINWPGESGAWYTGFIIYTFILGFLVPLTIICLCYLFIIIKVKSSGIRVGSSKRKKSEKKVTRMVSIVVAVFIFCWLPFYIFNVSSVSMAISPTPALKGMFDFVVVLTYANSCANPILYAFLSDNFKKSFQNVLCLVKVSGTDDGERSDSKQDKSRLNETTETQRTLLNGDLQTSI
Sequence of Somatostatin receptor type 1 (P30872 whole entry): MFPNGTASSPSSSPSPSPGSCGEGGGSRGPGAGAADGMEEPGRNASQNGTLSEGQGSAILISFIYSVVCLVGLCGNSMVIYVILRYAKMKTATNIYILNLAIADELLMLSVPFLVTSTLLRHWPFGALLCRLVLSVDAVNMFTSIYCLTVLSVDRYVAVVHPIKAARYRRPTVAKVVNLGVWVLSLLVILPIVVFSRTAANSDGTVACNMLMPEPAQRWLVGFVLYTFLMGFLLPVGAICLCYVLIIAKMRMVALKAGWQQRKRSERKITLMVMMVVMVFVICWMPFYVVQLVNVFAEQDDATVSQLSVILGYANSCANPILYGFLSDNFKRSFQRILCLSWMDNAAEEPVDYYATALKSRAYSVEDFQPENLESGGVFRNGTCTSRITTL
Sequence of Somatostatin receptor type 5 (P35346 whole entry): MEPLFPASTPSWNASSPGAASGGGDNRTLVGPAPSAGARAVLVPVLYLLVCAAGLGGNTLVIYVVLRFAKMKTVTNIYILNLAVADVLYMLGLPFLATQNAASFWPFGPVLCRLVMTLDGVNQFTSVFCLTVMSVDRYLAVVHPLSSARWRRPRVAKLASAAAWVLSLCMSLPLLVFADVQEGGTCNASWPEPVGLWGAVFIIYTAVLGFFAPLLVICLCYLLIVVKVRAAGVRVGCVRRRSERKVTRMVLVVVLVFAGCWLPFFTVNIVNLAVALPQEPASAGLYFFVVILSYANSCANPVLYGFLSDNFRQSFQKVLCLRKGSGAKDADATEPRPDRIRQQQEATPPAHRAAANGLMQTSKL

Row | IC50 (Urotensin-2 receptor [1]) [nM] | EC50 (Urotensin-2 receptor [3]) [nM] | half-life [4] [min] | Molecule | further results
1 | 1090 | 3.47 | 55 | CCC(NC(=O)[C@H](Cc1ccc(O)c([N+](=O)[O-])c1)NC(=O)[C@H](CCCCN)NC(=O)[C@H](Cc1c[nH]c2ccccc12)NC(=O)[C@H](Cc1c[nH]c2ccccc12)NC(=O)[C@@H](N)CC(N)=O)C(N)=O (stereo partly specified) | –
2 | > 10000 | 60 | 50 | CCC(NC(=O)[C@H](Cc1ccc(O)cc1)NC(=O)[C@H](CCCCN)NC(=O)[C@H](Cc1c[nH]c2ccccc12)NC(=O)[C@H](Cc1c[nH]c2ccccc12)NC(=O)[C@@H](N)CC(N)=O)C(N)=O (stereo partly specified) | –
3 | 7880 | 108 | 34 | CCC(NC(=O)[C@H](Cc1ccc(O)cc1)NC(=O)[C@H](CCCCN)NC(=O)[C@H](Cc1c[nH]c2ccccc12)NC(=O)C(Cc1ccc2ccccc2c1)NC(=O)[C@@H](N)CC(N)=O)C(N)=O (stereo partly specified) | –
4 | 4830 | 23 | 3120 | CCC(NC(=O)[C@H](Cc1ccc(O)cc1)NC(=O)[C@H](CCCCN)NC(=O)[C@H](Cc1c[nH]c2ccccc12)NC(=O)[C@H](Cc1c[nH]c2ccccc12)NC(=O)[C@H](N)CC(N)=O)C(N)=O (stereo partly specified) | fold change (FC) (VSMC [8]): 1.9; Activity (VSMC [9]): inactive; Activity (VSMC [10]): Dose-dependent effect
5 | 4890 | 25.5 | 770 | CCC(NC(=O)[C@H](Cc1ccc(O)cc1)NC(=O)[C@H](CCCCN)NC(=O)[C@H](Cc1c[nH]c2ccccc12)NC(=O)[C@H](Cc1ccc2ccccc2c1)NC(=O)[C@H](N)CC(N)=O)C(N)=O (stereo partly specified) | –
6 | – | – | – | CC(C)[C@H](NC(=O)[C@@H]1CSSC[C@H](NC(=O)[C@H](CC(=O)O)NC(=O)[C@@H]2CCCN2C(=O)[C@@H](NC(=O)[C@@H](N)CCC(=O)O)[C@@H](C)O)C(=O)N[C@@H](Cc2ccccc2)C(=O)N[C@@H](Cc2c[nH]c3ccccc23)C(=O)N[C@@H](CCCCN)C(=O)N[C@@H](Cc2ccc(O)cc2)C(=O)N1)C(=O)O | fold change (FC) (VSMC [8]): 2.4; Activity (VSMC [9]): inactive; Activity (VSMC [10]): Dose-dependent effect
7 | – | 3.8 | – | NCCCC[C@@H]1NC(=O)[C@H](Cc2c[nH]c3ccccc23)NC(=O)[C@H](Cc2ccccc2)NC(=O)[C@@H](N)CSSC[C@@H](C(N)=O)NC(=O)[C@H](Cc2ccc(O)cc2)NC1=O (H-CFWKYC-NH2; disulfide 1-6) | –
8 | – | 0.83 | – | CC(C)[C@H](NC(=O)[C@@H]1CSSC[C@H](N)C(=O)N[C@@H](Cc2ccccc2)C(=O)N[C@@H](Cc2c[nH]c3ccccc23)C(=O)N[C@@H](CCCCN)C(=O)N[C@@H](Cc2ccc(O)cc2)C(=O)N1)C(N)=O (H-CFWKYCV-NH2; disulfide 1-6) | –
9 | 0.9 | 0.45 | 372 | CC(C)[C@H](NC(=O)[C@@H]1CSSC[C@H](NC(=O)[C@@H](N)CC(=O)O)C(=O)N[C@@H](Cc2ccccc2)C(=O)N[C@@H](Cc2c[nH]c3ccccc23)C(=O)N[C@@H](CCCCN)C(=O)N[C@@H](Cc2ccc(O)cc2)C(=O)N1)C(N)=O (H-DCFWKYCV-NH2; disulfide 2-7) | –
10 | – | 4.8 | – | CC(C)[C@H](NC(=O)[C@@H]1CSSC[C@H](NC(=O)[C@@H](N)Cc2ccccc2)C(=O)N[C@@H](Cc2ccccc2)C(=O)N[C@@H](Cc2c[nH]c3ccccc23)C(=O)N[C@@H](CCCCN)C(=O)N[C@@H](Cc2ccc(O)cc2)C(=O)N1)C(N)=O (H-FCFWKYCV-NH2; disulfide 2-7) | –
11 | – | 179 | – | NCCCC[C@H](NC(=O)[C@H](Cc1c[nH]c2ccccc12)NC(=O)[C@@H](N)Cc1ccccc1)C(=O)N[C@@H](Cc1ccc(O)cc1)C(N)=O (H-FWKY-NH2) | –
12 | 890 | 10.2 | 15 | COc1ccc(C[C@H](NC(=O)[C@H](CCCCN)NC(=O)[C@H](Cc2c[nH]c3ccccc23)NC(=O)[C@H](Cc2c[nH]c3ccccc23)NC(=O)[C@@H](N)CC(N)=O)C(=O)N[C@@H](CS)C(N)=O)cc1 (H-NWWKY(Me)C-NH2) | –
13 | 163 | 15.7 | 23 | NCCCC[C@H](NC(=O)[C@H](Cc1c[nH]c2ccccc12)NC(=O)[C@H](Cc1c[nH]c2ccccc12)NC(=O)[C@@H](N)CC(N)=O)C(=O)N[C@@H](Cc1ccc(O)c([N+](=O)[O-])c1)C(=O)N[C@@H](CS)C(N)=O (H-NWWK[Tyr(3-NO2)]C-NH2) | –
14 | > 10000 | 330 | 11 | NCCCC[C@H](NC(=O)[C@H](Cc1c[nH]c2ccccc12)NC(=O)[C@H](Cc1c[nH]c2ccccc12)NC(=O)[C@@H](N)CC(N)=O)C(=O)N[C@@H](Cc1ccc(O)c(S(=O)(=O)O)c1)C(=O)N[C@@H](CS)C(N)=O (H-NWWK[X1]C-NH2) | –
15 | 430 | 8.13 | 37 | NCCCC[C@H](NC(=O)[C@H](Cc1c[nH]c2ccccc12)NC(=O)[C@H](Cc1ccc2ccccc2c1)NC(=O)[C@@H](N)CC(N)=O)C(=O)N[C@@H](Cc1ccc(O)c([N+](=O)[O-])c1)C(=O)N[C@@H](CS)C(N)=O (H-N[2Nal]WK[Tyr(3-NO2)]C-NH2) | –
16 | 3060 | 74.9 | 17 | NCCCC[C@H](NC(=O)[C@H](Cc1c[nH]c2ccccc12)NC(=O)C(Cc1ccc2ccccc2c1)NC(=O)[C@@H](N)CC(N)=O)C(=O)N[C@@H](Cc1ccc(O)cc1)C(=O)N[C@@H](CS)C(N)=O (stereo partly specified) (H-N[ξ2Nal]WKYC-NH2) | –
17 | – | > 10000 | – | NCCCC[C@H](NC(=O)[C@H](Cc1c[nH]c2ccccc12)NC(=O)[C@@H](N)Cc1ccccc1)C(N)=O (H-Phe-Trp-Lys-NH2) | –

Row | IC50 (Urotensin-2 receptor [1]) [nM] | EC50 (Urotensin-2 receptor [3]) [nM] | half-life [4] [min] | Molecule | further results
18 | – | 1.99 | – | CC(C)[C@H](NC(=O)[C@@H]1CSSC[C@H](NC(=O)[C@@H](N)CCC(N)=O)C(=O)N[C@@H](Cc2ccccc2)C(=O)N[C@@H](Cc2c[nH]c3ccccc23)C(=O)N[C@@H](CCCCN)C(=O)N[C@@H](Cc2ccc(O)cc2)C(=O)N1)C(N)=O (H-QCFWKYCV-NH2; disulfide 2-7) | –
19 | – | 3.9 | – | CC(C)[C@H](NC(=O)[C@@H]1CSSC[C@H](NC(=O)[C@@H](N)[C@@H](C)O)C(=O)N[C@@H](Cc2ccccc2)C(=O)N[C@@H](Cc2c[nH]c3ccccc23)C(=O)N[C@@H](CCCCN)C(=O)N[C@@H](Cc2ccc(O)cc2)C(=O)N1)C(N)=O (H-TCFWKYCV-NH2; disulfide 2-7) | –
20 | – | > 10000 | – | NCCCC[C@H](NC(=O)[C@@H](N)Cc1c[nH]c2ccccc12)C(=O)N[C@@H](Cc1ccc(O)cc1)C(N)=O (H-Trp-Lys-Tyr-NH2) | –
21 | – | 201 | – | H-CFWKY-NH2 | –
22 | – | 29.8 | – | H-DHFWKYCV-NH2 | –
23 | – | 155 | – | H-DNFWKYCV-NH2 | –
24 | 300 | 32.6 | 19 | H-DVFWKYCV-NH2 | –
25 | – | 141 | – | H-FWKYC-NH2 | –
26 | 1550 | 10 | 19 | H-NWWKYC-NH2 | –
27 | – | 50.4 | – | H-NWWKYD-NH2 | –
28 | – | 65.6 | – | H-NWWKYE-NH2 | –
29 | – | 91.5 | – | H-NWWKYS-NH2 | –
30 | – | 143 | – | H-NWWKYT-NH2 | –
31 | – | 9.63 | – | H-QVFWKYCV-NH2 | –
32 | – | 11.2 | – | H-TVFWKYCV-NH2 | –
33 | – | 103 | – | H-TWWKYC-NH2 | –

Row | Molecule | IC50 (Urotensin-2 receptor [1]) [nM] | EC50 (Urotensin-2 receptor [3]) [nM] | half-life [4] [min] | further results
34 | CC(C)[C@H](NC(=O)[C@@H]1CSSC[C@H](NC(=O)[C@H](CC(=O)O)NC(=O)[C@@H]2CCCN2C(=O)[C@@H](NC(=O)[C@@H](N)CCC(=O)O)[C@@H](C)O)C(=O)N[C@@H](Cc2ccccc2)C(=O)N[C@@H](Cc2c[nH]c3ccccc23)C(=O)N[C@@H](CCCCN)C(=O)N[C@@H](Cc2ccc(O)cc2)C(=O)N1)C(N)=O | 2 | 1.46 | 209 | IC50 [2]: 10500 nM; IC50 [5]: 2980 nM; IC50 [6]: 7600 nM; IC50 [7]: 8640 nM
